Bioassay records deposited in PubChem by several laboratories.
Hits are enriched below; roughly 1.8% of the tested compounds scored in any of these assays.
beta cell repl: inducers of MIN6 beta-cell proliferation, primary screen, ATP luminescence, uHTS | MIN6 cells proliferation, ATPlite luminescence, 48 h; cells starved in 0.2% serum; 100% = growth in 10% serum | proliferation, % at 10 µM | 0.29% of 330,000 active | AID 2380, 2010;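 active = compounds whose signal lies at least 3.5 SD above the mean of all wells on their plate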;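 also: 0% = DMSO-treated cells in low-serum medium and 100% = 10% serum control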
MT1-MMP act inh: blockers of MT1-MMP proenzyme processing, primary screen, HT1080 RFP-PRO-GFP cells, GFP/RFP fluorescence; Matrix metalloproteinase-14 (Homo sapiens), P50281; GFP/RFP ratio fluorescence, overnight; percent of plate control window, DMSO zero; GFP/RFP ratio change, % at 20 µM; 0.061% of 360,000 active; AID 651647, 2012;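 active = GFP/RFP ratio change of at least 30% with cell ATP level not reduced by more than half and red fluorescence within 50% of control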
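Assay system: HT1080 RFP-PRO-GFP cells | Dosing: 20 µM single dose, 1% DMSO | Incubation: Cells overnight before dosing, compound overnight, 37 °C, 5% CO2 | Evaluation: GFP/RFP fluorescence ratio | Control set: DMSO-only wells and HT1080 RFP-L50D-GFP cell wells as references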
DAGLB inh: DAGLB lipase inhibitors, primary screen, biochemical, fluorescence, HTS. Diacylglycerol lipase-beta (Homo sapiens), Q8NCG7. 0.059% of 340,000 active. HEK293T DAGLB membrane lysate, EnzChek fluorogenic substrate. inhibition, % at 5.17 µM; in the data active = inhibition above about 34%;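 also: 0% = enzyme with vehicle and 100% = wells lacking enzyme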
Target sequence (Q8NCG7 whole entry, looked up): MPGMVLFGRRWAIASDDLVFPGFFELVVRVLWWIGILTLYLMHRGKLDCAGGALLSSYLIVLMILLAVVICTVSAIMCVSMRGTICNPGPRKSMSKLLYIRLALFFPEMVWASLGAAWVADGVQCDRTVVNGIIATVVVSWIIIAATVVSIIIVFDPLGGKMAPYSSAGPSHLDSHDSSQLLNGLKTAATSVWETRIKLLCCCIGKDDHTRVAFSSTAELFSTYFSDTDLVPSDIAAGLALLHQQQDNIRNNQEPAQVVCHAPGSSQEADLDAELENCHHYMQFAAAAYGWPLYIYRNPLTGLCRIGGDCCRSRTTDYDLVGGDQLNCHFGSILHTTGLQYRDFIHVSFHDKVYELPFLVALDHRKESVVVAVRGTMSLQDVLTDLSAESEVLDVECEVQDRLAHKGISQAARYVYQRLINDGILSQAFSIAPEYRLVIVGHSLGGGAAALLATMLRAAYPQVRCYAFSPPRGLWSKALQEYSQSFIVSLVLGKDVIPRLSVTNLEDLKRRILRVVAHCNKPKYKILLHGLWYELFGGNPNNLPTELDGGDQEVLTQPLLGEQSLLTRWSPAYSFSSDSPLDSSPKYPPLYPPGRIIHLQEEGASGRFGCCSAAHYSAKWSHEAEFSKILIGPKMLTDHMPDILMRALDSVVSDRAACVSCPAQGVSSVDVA
bovine MsrA act: bovine MsrA enzyme activators, primary screen, biochemical, absorbance, HTS; activation, % at 10.6 µM; Methionine sulfoxide reductase A (Bos taurus); purified bovine MsrA, absorbance read-out; 0.3% of 360,000 active; in the data active = activation above about 7.5%;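 also: 0% = vehicle and 100% = reference activator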
SKN-1 block: suppressors of acrylamide-induced Pgst-4::GFP reporter in worms, primary screen, SKN-1 inhibitor project, whole organism, uHTS, GFP/RFP fluorescence ratio, strain VP596. inhibition, % at 21.8 µM. 0.49% of 360,000 active. C. elegans VP596 Pgst-4::GFP/RFP ratio, 24 h;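 active = interference check ratio from 0.5 to 1.5 plus GFP to RFP signal ratio inhibition reaching or exceeding a fixed threshold, cut at about 30% in these data, passing the limit was not always enough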
MsrA inhibitor: bovine MsrA enzyme inhibitors, primary screen, biochemical, absorbance, HTS. Methionine sulfoxide reductase A (Bos taurus). purified bovine MsrA, absorbance read-out. inhibition, % at 15.5 µM. 0.75% of 360,000 active;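 also: 0% = vehicle wells with enzyme and 100% = reference inhibitor wells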
MsrA conf: bovine MsrA inhibitors, retest, confirmation, biochemical, absorbance, HTS | shares compounds with MsrA inhibitor | purified bovine MsrA, absorbance read-out | inhibition, % at 15.5 µM | 41% of 2,300 active;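 also: coupled to thioredoxin reductase with NADPH and selenocystamine and DMSO as substrate; 0% = vehicle only and 100% = full effect of reference inhibitor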
Active calls of the source: *; x = not tested or not shown. Rule as the data show it, unless noted: active = inhibition above about 4.5%; inactive = the rest.

SMILES	beta cell repl	MT1-MMP act inh	DAGLB inh	bovine MsrA act	SKN-1 block	MsrA inhibitor	MsrA conf
Cc1ccc(N(C)S(=O)(=O)c2c[nH]c3ccc([N+](=O)[O-])cc23)cc1	-3	0	-6	-1	-4	5.8*	2
Nc1ccc(-c2nc3ccc(C(=O)O)cc3s2)cc1	x	1	0	-4	1	5.9*	7.2*
O=C(Nc1cccc(C(=O)O)c1)/C(=C\c1ccc2c(c1)OCO2)NC(=O)c1ccccc1Cl	-2	1	1	-3	-2	5.5*	3
Cc1ccc(/C=C(\C#N)C(=O)NCC2CCCO2)o1 (stereo not drawn)	-2	-2	-3	-10	-2	5.2*	4.6*
COC(=O)c1c(C)[nH]c(C(=O)CSc2nnnn2-c2ccccc2)c1C	-2	1	-4	-1	3	0	x
O=C(O)CC1S/C(=N/N=C/c2ccc(-c3ccccc3[N+](=O)[O-])o2)NC1=O (stereo not drawn)	-3	9	3	-4	13	4.9*	4
Cc1ccc(-c2ccc(/C=N/N=C3/NC(=O)C(CC(=O)O)S3)o2)c([N+](=O)[O-])c1 (stereo not drawn)	-2	4	3	-6	14	5.9*	6.8*
Cc1ccsc1/C=N\NC(=O)c1cc(C(C)(C)C)[nH]n1	-3	-1	-2	-5	11	5.3*	4
COc1cc(/C=N/NC(=O)c2cc(-c3ccc4c(c3)OCO4)n[nH]2)ccc1O	4	9	-7	-11	2	5.5*	3
Cc1nnc(N/N=C/c2ccccc2F)n1N	-1	6	-2	5	5	1	x
CC(C)(C)c1ccc(C(=O)Nc2nnc(C3=COCCO3)o2)cc1	-4	0	4	-4	-5	1	x
Cc1ccc(C2c3c(-c4ccccc4)n[nH]c3C(=O)N2c2ccccc2)cc1 (stereo not drawn)	x	x	x	x	x	-2	x
CC(=O)c1ccc(N2CCN(C(=O)C3CCCN(S(=O)(=O)c4c(C)[nH]c(=O)[nH]c4=O)C3)CC2)cc1 (stereo not drawn)	-2	0	1	-7	-6	4.7*	3
CCOc1cc(/C=N/N=C/c2ccc(O)c(OCC)c2)ccc1O	1	1	-1	-1	19	6.4*	4
COc1ccc(/C=N/NC(=O)c2cc(C3CC3)[nH]n2)cc1OC	-1	2	-1	-3	1	2	x
[O-][N+]1=c2ccc(Nc3ccccc3)cc2=NC12CCCCC2	x	-13	13	0	-1	11*	8.6*
Cn1cccc1/C=N/NC(N)=S	1	0	1	-1	-7	7.4*	4
C=CCC1S/C(=N/N=C/c2cccs2)NC1=O (stereo not drawn)	2	3	2	-4	8	6.7*	5.7*
CCN(c1ccccc1)S(=O)(=O)c1nnc(NC(=O)c2ccco2)s1	-3	5	4	-8	-3	5.9*	5.3*
C[C@@H](NC(=O)c1coc(=O)c(Br)c1)c1ccccc1	-6	2	0	-3	-10	4.8*	4.8*
CC1(c2nnc(Cc3ccccc3)o2)CC(c2ccc(Br)cc2)=NO1 (stereo not drawn)	1	x	-3	-1	7	0	x
COc1ccc(NC(=O)c2nc(C)n(-c3ccc([N+](=O)[O-])cc3)n2)cc1	1	2	-2	-7	-3	0	x
O=C(O)c1cccc(Nc2nc(-c3cccnc3)nc3ccccc23)c1	0	2	2	-3	-3	5.6*	2
Cc1c(C)n(CCCN(C)C)c2ncnc(NCc3ccccc3)c12	1	4	0	-1	8	-1	x
CC(C)=CC(=O)Nc1ccc(S(=O)(=O)Nc2ccccn2)cc1	-1	-2	2	-9	-5	0	x
SMILES	beta cell repl	MT1-MMP act inh	DAGLB inh	bovine MsrA act	SKN-1 block	MsrA inhibitor	MsrA conf
CC1(C(=O)Nc2cccc(C(F)(F)F)c2)Cc2c(-c3ccccc3)ccnc2O1 (stereo not drawn)	x	4	x	0	12	1	x
C#CCN(C[C@H]1[C@H](OC(=O)Nc2cccs2)[C@H](OC(=O)Nc2cccs2)CN(C(=O)OC(C)C)N1C(=O)OC(C)C)S(=O)(=O)c1ccc(C)cc1	x	x	x	x	x	0	x
COc1ccccc1NC(=O)N(C)C[C@H]1OCc2cn(nn2)CCCC(=O)N([C@H](C)CO)C[C@@H]1C	x	x	x	x	x	-1	x
COc1ccccc1N(C)S(=O)(=O)c1ccc(C(=O)OCC(=O)N(C(C)C)C(C)C)cc1	-1	-5	-2	-12	-4	0	x
O=C(c1ccco1)N(CCO)Cc1cc2cc3c(cc2[nH]c1=O)OCO3	-2	-2	-2	-1	10	6.1*	3
O=C1Nc2ccccc2/C1=N\N=C\c1ccc(O)c(O)c1	-5	-2	9	-5	1	3	x
Cc1cc(C)nc(NC(=NCCc2c[nH]c3ccccc23)NC(=O)C(C)(C)C)n1	-3	3	1	-2	-1	-2	x
COc1cc(/C=N/N=C2/NC(=O)C(c3ccccc3)S2)ccc1O (stereo not drawn)	-1	3	1	-10	3	4.9*	4
Cc1ccc(/C=C(\NC(=O)c2ccccc2)C(=O)NCC2CCCO2)o1 (stereo not drawn)	-2	4	-2	-14	6	3	x
COc1cc(/C=C/c2ccc3cccc([N+](=O)[O-])c3n2)ccc1OCC(=O)O	-1	0	2	-5	11	5.8*	2
Cc1cc(C)nc(-n2ncc3c2CC(c2cccc(Cl)c2)CC3=O)n1 (stereo not drawn)	1	-6	1	-4	12	1	x
Cc1nc2c(C)cccn2c1/C(O)=C1\C(=O)C(=O)N(CCN(C)C)C1c1ccco1 (stereo not drawn)	1	2	-2	-9	8	4.7*	0
O=C(O)c1ccc2c3c(cccc13)C(=O)N(c1ccccc1)C2=O	-1	-12	0	-7	5	4	x
CCOCCCn1c(SCC(=O)NC2CCCCC2)nc2ccccc2c1=O	x	2	0	0	8	1	x
Cc1ccc(S(=O)(=O)NC2=NCN(CCOC(=O)c3ccccc3)CN2)cc1	2	4	1	-1	5	1	x
O=C(NCCc1ccccc1)C1CCC(CNc2c(N3CCCCC3)c(=O)c2=O)CC1 (stereo not drawn)	-1	-2	-5	-1	-4	0	x
Cc1ccc(-c2ccc(/C=N/n3cnnc3)o2)cc1Cl	-1	-2	-3	-3	11	5.0*	4
O=Cc1cccn1-c1sc2c(c1C(=O)O)CCCC2	0	3	-3	-2	12	0	x
